According to ChEMBL document CHEMBL5058577, “EUbOPEN Chemogenomics Library 2 (Multiplex)” (2022):

System: HEK-293T
Experiment: Multiplex assay against HEK293T
Format: toxicity, cell-based
Conditions: human
Summary of the method: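 Values for tubulin, mitochondrial-mass and membrane-permeability phenotypes are per cents of cells with healthy nuclei. These cells were identified by CellPathfinder machine-learning gating of live cells that had been stained at seeding with Hoechst33342, BioTracker Green Microtubule Cytoskeleton Dye, MitoTracker Red and Annexin V Alexa Fluor 680 and imaged on a CQ1 microscope at 37°C and 5% CO2 after compound addition. The gating first set Hoechst high-intensity objects apart from normal cells, then split normal cells into healthy, pyknosed or fragmented nuclei, and pyknosed cells into mitotic or apoptotic.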

[1] = 12 h, 1 µM, compound concentration 1 uM, replicate 1
[2] = 12 h, 1 µM, compound concentration 1 uM, replicate 2
[3] = 12 h, 10 µM, compound concentration 10 uM, replicate 1
[4] = 12 h, 10 µM, compound concentration 10 uM, replicate 2
[5] = 24 h, 1 µM, compound concentration 1 uM, replicate 1
[6] = 24 h, 1 µM, compound concentration 1 uM, replicate 2
[7] = 24 h, 10 µM, compound concentration 10 uM, replicate 1
[8] = 24 h, 10 µM, compound concentration 10 uM, replicate 2
[9] = 48 h, 1 µM, compound concentration 1 uM, replicate 1
[10] = 48 h, 1 µM, compound concentration 1 uM, replicate 2
[11] = 48 h, 10 µM, compound concentration 10 uM, replicate 1
[12] = 48 h, 10 µM, compound concentration 10 uM, replicate 2

## CC(C)(C)c1ccc(S(=O)(=O)Nc2ccc(Cl)cc2C(=O)c2cc[n+]([O-])cc2)cc1 [VERCIRNON]
[1]
  Population Apoptotic (%): 32%
  Population Fragmented Nuclei (%): 10%
  Population Healthy Nuclei (%): 77%
  Population Hoechst High Intensity Objects (%): 7%
  Population Membrane Permeable-Phenotype (%): 0%
  Population Mitochondria Different-Phenotype (%): 33%
  Population Mitotic Cells (%): 68%
  Population Normal (%): 92%
  Population Pyknosed Nuclei (%): 12%
  Population Tubulin-Different-Phenotype (%): 21%
  Total Cell Count: 428
[2]
  Population Apoptotic (%): 52%
  Population Fragmented Nuclei (%): 5%
  Population Healthy Nuclei (%): 84%
  Population Mitochondria Different-Phenotype (%): 51%
  Population Mitotic Cells (%): 47%
  Population Pyknosed Nuclei (%): 10%
  Population Tubulin-Different-Phenotype (%): 22%
  Total Cell Count: 424
[3]
  Population Apoptotic (%): 30%
  Population Fragmented Nuclei (%): 6%
  Population Healthy Nuclei (%): 83%
  Population Hoechst High Intensity Objects (%): 6%
  Population Membrane Permeable-Phenotype (%): 0%
  Population Mitochondria Different-Phenotype (%): 35%
  Population Mitotic Cells (%): 69%
  Population Normal (%): 93%
  Population Pyknosed Nuclei (%): 10%
  Population Tubulin-Different-Phenotype (%): 37%
  Total Cell Count: 451
[4]
  Population Apoptotic (%): 39%
  Population Fragmented Nuclei (%): 4%
  Population Healthy Nuclei (%): 82%
  Population Hoechst High Intensity Objects (%): 5%
  Population Membrane Permeable-Phenotype (%): 1%
  Population Mitochondria Different-Phenotype (%): 51%
  Population Mitotic Cells (%): 60%
  Population Normal (%): 94%
  Population Pyknosed Nuclei (%): 13%
  Population Tubulin-Different-Phenotype (%): 27%
  Total Cell Count: 344
[5]
  Population Apoptotic (%): 41%
  Population Fragmented Nuclei (%): 8%
  Population Healthy Nuclei (%): 81%
  Population Hoechst High Intensity Objects (%): 6%
  Population Membrane Permeable-Phenotype (%): 0%
  Population Mitochondria Different-Phenotype (%): 21%
  Population Mitotic Cells (%): 58%
  Population Normal (%): 93%
  Population Pyknosed Nuclei (%): 9%
  Population Tubulin-Different-Phenotype (%): 15%
  Total Cell Count: 522
[6]
  Population Apoptotic (%): 28%
  Population Hoechst High Intensity Objects (%): 5%
  Population Mitochondria Different-Phenotype (%): 32%
  Population Mitotic Cells (%): 71%
  Population Normal (%): 94%
  Population Tubulin-Different-Phenotype (%): 16%
  Total Cell Count: 521
[7]
  Population Apoptotic (%): 22%
  Population Fragmented Nuclei (%): 10%
  Population Healthy Nuclei (%): 77%
  Population Hoechst High Intensity Objects (%): 3%
  Population Membrane Permeable-Phenotype (%): 1%
  Population Mitochondria Different-Phenotype (%): 15%
  Population Mitotic Cells (%): 77%
  Population Normal (%): 96%
  Population Pyknosed Nuclei (%): 12%
  Population Tubulin-Different-Phenotype (%): 20%
  Total Cell Count: 594
[8]
  Population Apoptotic (%): 28%
  Population Fragmented Nuclei (%): 7%
  Population Healthy Nuclei (%): 82%
  Population Hoechst High Intensity Objects (%): 5%
  Population Membrane Permeable-Phenotype (%): 0%
  Population Mitochondria Different-Phenotype (%): 31%
  Population Mitotic Cells (%): 71%
  Population Normal (%): 94%
  Population Pyknosed Nuclei (%): 9%
  Population Tubulin-Different-Phenotype (%): 23%
  Total Cell Count: 437
[9]
  Population Apoptotic (%): 28%
  Population Fragmented Nuclei (%): 16%
  Population Healthy Nuclei (%): 76%
  Population Hoechst High Intensity Objects (%): 2%
  Population Membrane Permeable-Phenotype (%): 0%
  Population Mitochondria Different-Phenotype (%): 16%
  Population Mitotic Cells (%): 71%
  Population Normal (%): 97%
  Population Pyknosed Nuclei (%): 7%
  Population Tubulin-Different-Phenotype (%): 13%
  Total Cell Count: 834
[10]
  Population Apoptotic (%): 32%
  Population Fragmented Nuclei (%): 14%
  Population Healthy Nuclei (%): 81%
  Population Membrane Permeable-Phenotype (%): 2%
  Population Mitochondria Different-Phenotype (%): 14%
  Population Mitotic Cells (%): 67%
  Population Pyknosed Nuclei (%): 4%
  Population Tubulin-Different-Phenotype (%): 12%
  Total Cell Count: 877
[11]
  Population Apoptotic (%): 21%
  Population Fragmented Nuclei (%): 13%
  Population Healthy Nuclei (%): 81%
  Population Hoechst High Intensity Objects (%): 3%
  Population Membrane Permeable-Phenotype (%): 2%
  Population Mitochondria Different-Phenotype (%): 12%
  Population Mitotic Cells (%): 78%
  Population Normal (%): 96%
  Population Pyknosed Nuclei (%): 5%
  Population Tubulin-Different-Phenotype (%): 14%
  Total Cell Count: 929
[12]
  Population Apoptotic (%): 25%
  Population Fragmented Nuclei (%): 12%
  Population Healthy Nuclei (%): 80%
  Population Hoechst High Intensity Objects (%): 2%
  Population Membrane Permeable-Phenotype (%): 1%
  Population Mitochondria Different-Phenotype (%): 18%
  Population Mitotic Cells (%): 75%
  Population Normal (%): 97%
  Population Pyknosed Nuclei (%): 7%
  Population Tubulin-Different-Phenotype (%): 15%
  Total Cell Count: 586
